The conditions of data set [1]: cited from earlier work.
The target of data set [2] is T1, organic anion–transporting polypeptide 1B3 (Homo sapiens, UniProt Q9NPD5).
T1 sequence (Q9NPD5 1-702): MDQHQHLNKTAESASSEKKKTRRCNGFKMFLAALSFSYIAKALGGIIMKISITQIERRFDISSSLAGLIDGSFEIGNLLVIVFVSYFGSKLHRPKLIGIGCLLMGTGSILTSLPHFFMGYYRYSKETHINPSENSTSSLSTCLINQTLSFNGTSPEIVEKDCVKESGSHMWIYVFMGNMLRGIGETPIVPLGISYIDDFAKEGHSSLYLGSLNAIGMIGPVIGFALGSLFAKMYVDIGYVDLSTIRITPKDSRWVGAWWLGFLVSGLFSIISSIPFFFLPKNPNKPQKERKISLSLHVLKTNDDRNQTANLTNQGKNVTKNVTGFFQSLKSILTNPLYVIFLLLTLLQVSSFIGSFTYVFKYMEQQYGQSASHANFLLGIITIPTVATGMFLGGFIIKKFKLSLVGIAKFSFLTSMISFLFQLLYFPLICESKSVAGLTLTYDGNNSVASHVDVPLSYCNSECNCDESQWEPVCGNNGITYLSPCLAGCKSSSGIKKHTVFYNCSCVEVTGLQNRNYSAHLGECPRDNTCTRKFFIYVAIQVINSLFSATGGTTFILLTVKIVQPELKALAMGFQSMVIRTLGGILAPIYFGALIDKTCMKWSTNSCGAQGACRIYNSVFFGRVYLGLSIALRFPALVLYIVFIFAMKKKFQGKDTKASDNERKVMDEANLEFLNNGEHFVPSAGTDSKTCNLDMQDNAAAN
The experiment in a line: Hepatic uptake transporter substrate assessment, OATP1B3. It counts as in vitro ADME.

For data set [3] the following is noted: cited from earlier work. This is another data set of the same source.
The target in data set [4] is T2, breast cancer resistance protein (Homo sapiens, UniProt Q9UNQ0).
T2 sequence (Q9UNQ0 1-655): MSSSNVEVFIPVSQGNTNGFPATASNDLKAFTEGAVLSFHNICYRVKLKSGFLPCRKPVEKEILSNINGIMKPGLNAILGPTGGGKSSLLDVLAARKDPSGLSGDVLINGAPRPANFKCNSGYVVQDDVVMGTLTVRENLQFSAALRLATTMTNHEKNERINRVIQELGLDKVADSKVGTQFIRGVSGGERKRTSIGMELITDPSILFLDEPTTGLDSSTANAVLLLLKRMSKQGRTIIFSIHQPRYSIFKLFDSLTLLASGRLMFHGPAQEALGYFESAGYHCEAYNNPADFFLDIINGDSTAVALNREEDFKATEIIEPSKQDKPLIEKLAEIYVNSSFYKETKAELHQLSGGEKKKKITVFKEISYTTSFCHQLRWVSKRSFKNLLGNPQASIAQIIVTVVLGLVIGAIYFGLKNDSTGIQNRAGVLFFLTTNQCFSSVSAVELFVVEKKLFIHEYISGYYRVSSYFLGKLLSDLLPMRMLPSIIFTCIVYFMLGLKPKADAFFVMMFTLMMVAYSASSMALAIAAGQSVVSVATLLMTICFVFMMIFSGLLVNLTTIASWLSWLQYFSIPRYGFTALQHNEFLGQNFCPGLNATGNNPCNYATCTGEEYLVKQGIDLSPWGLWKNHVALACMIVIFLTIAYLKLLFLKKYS
Kind of data set: Efflux transporter substrate assessment in vitro, BCRP. In kind it is in vitro ADME.

A short description of another data set: Absolute bioavailability. It counts as in vivo. The conditions noted are these: human, plasma.
A short description of data set [5]: Fraction unbound in plasma. In kind it is in vitro ADME. The conditions noted are these: human.
For data set [6], the target named is T3, organic cation transporter 1 (Homo sapiens, UniProt O15245).
T3 sequence (O15245 1-554): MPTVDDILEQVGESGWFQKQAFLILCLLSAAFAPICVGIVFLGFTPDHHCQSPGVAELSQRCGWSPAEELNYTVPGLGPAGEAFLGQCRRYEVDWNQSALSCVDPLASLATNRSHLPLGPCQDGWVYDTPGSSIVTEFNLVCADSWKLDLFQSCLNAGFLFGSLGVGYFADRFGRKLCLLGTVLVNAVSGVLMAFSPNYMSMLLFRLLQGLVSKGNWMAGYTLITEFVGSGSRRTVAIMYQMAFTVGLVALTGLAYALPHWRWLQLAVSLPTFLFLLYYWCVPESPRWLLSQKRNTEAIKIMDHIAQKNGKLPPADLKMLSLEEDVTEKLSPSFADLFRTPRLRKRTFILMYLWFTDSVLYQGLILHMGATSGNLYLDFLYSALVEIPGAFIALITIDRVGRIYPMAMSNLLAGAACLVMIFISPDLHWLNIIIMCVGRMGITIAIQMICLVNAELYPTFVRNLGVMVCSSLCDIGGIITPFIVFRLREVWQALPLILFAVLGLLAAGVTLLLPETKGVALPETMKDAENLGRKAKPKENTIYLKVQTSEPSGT
Kind of data set: Hepatic uptake transporter substrate assessment, OCT1. In kind it is in vitro ADME.

The target in data set [7] is T4, organic anion–transporting polypeptide 1B1 (Homo sapiens, UniProt Q9Y6L6).
T4 sequence (Q9Y6L6 1-691): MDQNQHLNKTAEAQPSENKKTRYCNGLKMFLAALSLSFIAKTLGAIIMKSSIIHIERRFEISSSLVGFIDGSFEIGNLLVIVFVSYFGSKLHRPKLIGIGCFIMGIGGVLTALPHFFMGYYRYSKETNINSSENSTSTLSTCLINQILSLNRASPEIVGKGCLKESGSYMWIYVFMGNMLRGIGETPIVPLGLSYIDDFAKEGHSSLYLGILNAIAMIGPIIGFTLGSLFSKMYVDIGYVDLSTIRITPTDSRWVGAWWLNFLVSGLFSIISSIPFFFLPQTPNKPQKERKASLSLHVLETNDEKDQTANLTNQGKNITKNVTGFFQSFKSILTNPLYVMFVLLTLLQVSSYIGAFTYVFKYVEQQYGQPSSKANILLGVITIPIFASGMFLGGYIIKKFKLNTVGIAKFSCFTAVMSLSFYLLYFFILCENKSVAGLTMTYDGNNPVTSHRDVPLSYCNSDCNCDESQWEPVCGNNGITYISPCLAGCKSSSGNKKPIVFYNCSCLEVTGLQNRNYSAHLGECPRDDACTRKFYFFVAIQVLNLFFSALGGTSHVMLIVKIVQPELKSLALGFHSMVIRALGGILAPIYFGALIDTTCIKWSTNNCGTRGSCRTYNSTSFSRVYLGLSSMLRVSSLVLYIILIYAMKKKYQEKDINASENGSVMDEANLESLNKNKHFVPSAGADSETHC
The experiment in a line: Hepatic uptake transporter substrate assessment, OATP1B1. It counts as in vitro ADME.

Data set [8] can be described thus: PBPK model input and disposition parameters.
Another data set addresses P‐glycoprotein (Homo sapiens, UniProt P08183). Kind of data set: Efflux transporter substrate assessment in vitro, P-glycoprotein. It counts as in vitro ADME.
A further data set deals with CDK4/cyclin D1. The conditions noted are these: read-out: CDK4/cyclin D1 half‐maximal inhibitory concentration, mean ± SD; measured in vitro; cited from earlier work.
Data set [9] can be described thus: Clarithromycin interaction study. In kind it is in vivo. The conditions noted are these: both, human, plasma, po, 50 mg.
A short description of data set [10]: Measured physicochemical properties.
Data set [11] in a line: Rifampin interaction study. It counts as in vivo, human. In short, it runs like this:
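Single oral 200‑mg dose given alone and again with rifampin 600 mg once daily. Plasma levels of parent and active metabolites were measured in both arms, and mean concentration–time profiles are shown with SDs. Cmax and AUC0‑∞ were taken, with Tmax as median (min‑max). The interaction was expressed as with/without‑rifampin ratios of AUC0‑∞ and Cmax.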

The nature of data set [12]: Biopharmaceutic properties. It counts as physicochemical.
Data set [13] is described as follows: Mass balance study with 14C-labeled abemaciclib. It counts as in vivo, human.
The mark [14] stands for this setting: both, human, plasma, po, 200 mg.

P‐glycoprotein, sequence (P08183 whole entry): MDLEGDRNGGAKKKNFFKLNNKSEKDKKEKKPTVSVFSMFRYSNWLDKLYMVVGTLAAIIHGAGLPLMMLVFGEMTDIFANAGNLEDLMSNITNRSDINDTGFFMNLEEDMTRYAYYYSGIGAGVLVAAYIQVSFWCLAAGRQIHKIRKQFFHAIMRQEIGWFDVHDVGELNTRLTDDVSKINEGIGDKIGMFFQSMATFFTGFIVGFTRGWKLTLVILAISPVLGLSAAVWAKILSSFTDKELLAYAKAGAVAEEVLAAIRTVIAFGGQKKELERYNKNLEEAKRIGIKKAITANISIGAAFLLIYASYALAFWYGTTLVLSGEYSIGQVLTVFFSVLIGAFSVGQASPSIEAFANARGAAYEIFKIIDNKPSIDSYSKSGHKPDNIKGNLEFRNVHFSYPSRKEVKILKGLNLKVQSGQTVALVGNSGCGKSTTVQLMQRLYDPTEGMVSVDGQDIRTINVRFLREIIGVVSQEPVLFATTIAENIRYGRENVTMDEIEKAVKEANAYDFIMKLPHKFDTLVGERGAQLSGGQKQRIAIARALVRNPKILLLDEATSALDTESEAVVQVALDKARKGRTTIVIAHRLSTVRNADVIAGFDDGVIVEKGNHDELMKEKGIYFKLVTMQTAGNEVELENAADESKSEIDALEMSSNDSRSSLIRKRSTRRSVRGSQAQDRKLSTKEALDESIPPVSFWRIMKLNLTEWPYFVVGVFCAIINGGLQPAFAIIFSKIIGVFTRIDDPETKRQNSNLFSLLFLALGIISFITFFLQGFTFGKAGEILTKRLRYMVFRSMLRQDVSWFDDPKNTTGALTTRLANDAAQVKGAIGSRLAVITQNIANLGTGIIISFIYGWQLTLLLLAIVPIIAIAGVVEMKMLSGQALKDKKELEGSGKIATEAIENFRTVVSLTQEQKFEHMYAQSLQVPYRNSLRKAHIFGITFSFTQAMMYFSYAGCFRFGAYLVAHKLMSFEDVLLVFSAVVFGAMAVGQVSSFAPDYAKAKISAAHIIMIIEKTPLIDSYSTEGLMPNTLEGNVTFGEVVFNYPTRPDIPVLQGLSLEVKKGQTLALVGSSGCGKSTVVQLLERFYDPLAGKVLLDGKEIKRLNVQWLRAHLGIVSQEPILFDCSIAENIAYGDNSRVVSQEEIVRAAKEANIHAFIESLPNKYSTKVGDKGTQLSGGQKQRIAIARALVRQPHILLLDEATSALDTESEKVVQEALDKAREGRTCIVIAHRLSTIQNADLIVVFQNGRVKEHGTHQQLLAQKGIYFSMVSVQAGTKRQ

In the case of `COc1ccccc1Oc1c(NS(=O)(=O)c2ccc(C(C)(C)C)cc2)nc(-c2ncccn2)nc1OCCO` [Bosentan], in data set [1] (bosentan 125 mg BID 5 days, ketoconazole 200 mg QD), the “Cmax ratio with and without ketoconazole” value is 1.62.

For the compound `Cc1ncc2n1-c1ccc(Cl)cc1C(c1ccccc1F)=NC2` [Midazolam], the “increase in AUC extrapolated to infinity” value in [1] (IV midazolam with clarithromycin) is 3.5 fold.

Turning to `CCN1CCN(Cc2ccc(Nc3ncc(F)c(-c4cc(F)c5nc(C)n(C(C)C)c5c4)n3)nc2)CC1` [Abemaciclib], in data set [2], the “substrate of organic anion–transporting polypeptide 1B3” value is “not substrates”. Also, in data set [3] (abemaciclib and active species), the “increase of AUC by a high‐fat and high‐calorie meal” value was 9%. Moreover, in data set [3] (oral administration), the “time of observed maximum plasma concentration” value was […]. In addition, in data set [4], the “substrate of breast cancer resistance protein” value is “substrate”. Besides, in “Absolute bioavailability”, the half-life (usually how long it takes for the measured level to halve) is 29.3 h. Also, in the data set “Absolute bioavailability” (iv, 0.4 mg), the Vd (as a rule, the apparent volume that relates the amount in the body to the concentration in plasma or blood) worked out at 8.93 L/kg and the clearance – broadly, the rate of elimination divided by the concentration – is […]. Also, the fraction unbound (as a rule, the share of the substance not bound to proteins or other matrix) in [5] was 0.0557. In addition, the “substrate of organic cation transporter 1” value in data set [6] is reported as “not substrates”. In data set [7], the “substrate of organic anion–transporting polypeptide 1B1” value was “not substrates”. The “FG in the PBPK model” value in [8] (200‐mg dose) is 0.74. For the same compound, the “FG (fraction escaping first‐pass metabolism in the gut), calculated” value in data set [8] (200‐mg oral dose, equation 5) is listed as “approximately 0.77”. Further, the “FH (fraction escaping first‐pass metabolism in the liver)” value in data set [8] (200‐mg oral dose, equations 2-4) is listed as 0.64. On P‐glycoprotein, the “substrate of P‐glycoprotein” value is reported as “substrate”. Besides, the IC50 in the data set with CDK4/cyclin D1 is […]. Besides, in data set [9], the AUC (usually concentration integrated over time) worked out at […], the highest level (Cmax) was […], the time of peak concentration (Tmax) (commonly the time from dosing to the highest level) is […] and the half-life was […]. For the same compound, in data set [10] (octanol/water), the logP (commonly the decadic logarithm of the partition coefficient of the neutral form, usually between octanol and water) is […]. For the same compound, the pKa (in general, the negative logarithm of the acid dissociation constant) in data set [10] (pKa 2 (basic)) stood at 4.48. Further, in data set [11] (setting [14]), the AUC stood at 4570 ng·h/mL, the concentration peaked (Cmax) at […], the Tmax was determined as […] and the half-life is […]. The “decrease of AUC” value in [11] (with rifampin, observed) stood at 95%. Further, in data set [12], the “permeability (in words)” value is given as “high permeability” and the “solubility (in words)” value is “high solubility”. Also, the “percentage of parent in feces” value in data set [13] (14C study) was 6.76%. The “radioactivity excreted in urine” value in data set [13] (human mass balance study) is on record as […]. In [13] (human, urine, oral, 150 mg), this compound gave a CL renal of […]. Besides, the “Fa (fraction absorbed)” value in [13] (oral dose, estimated from mass balance study, equation 1) was […].
